Results taken from ChEMBL document CHEMBL1123529, “Analogues of substance P. Peptides containing D-amino acid residues in various positions of substance P and displaying agonist or receptor selective antagonist effects” (1986).
Several values for one entry are separate records, joined by “and”; a condition that tells them apart may be missing. Identical values can stand only once.

How the values were obtained:
[1] = biological target: Metabotropic glutamate receptor 3 (Rattus norvegicus) (UniProt P31422); experiment: Antagonistic activity against Glutamate receptor in rat spinal cord at concentration of 25 uM.; assay type: functional, tissue-based
Chain of Metabotropic glutamate receptor 3 (Rattus norvegicus) (P31422 23-879 limits assumed): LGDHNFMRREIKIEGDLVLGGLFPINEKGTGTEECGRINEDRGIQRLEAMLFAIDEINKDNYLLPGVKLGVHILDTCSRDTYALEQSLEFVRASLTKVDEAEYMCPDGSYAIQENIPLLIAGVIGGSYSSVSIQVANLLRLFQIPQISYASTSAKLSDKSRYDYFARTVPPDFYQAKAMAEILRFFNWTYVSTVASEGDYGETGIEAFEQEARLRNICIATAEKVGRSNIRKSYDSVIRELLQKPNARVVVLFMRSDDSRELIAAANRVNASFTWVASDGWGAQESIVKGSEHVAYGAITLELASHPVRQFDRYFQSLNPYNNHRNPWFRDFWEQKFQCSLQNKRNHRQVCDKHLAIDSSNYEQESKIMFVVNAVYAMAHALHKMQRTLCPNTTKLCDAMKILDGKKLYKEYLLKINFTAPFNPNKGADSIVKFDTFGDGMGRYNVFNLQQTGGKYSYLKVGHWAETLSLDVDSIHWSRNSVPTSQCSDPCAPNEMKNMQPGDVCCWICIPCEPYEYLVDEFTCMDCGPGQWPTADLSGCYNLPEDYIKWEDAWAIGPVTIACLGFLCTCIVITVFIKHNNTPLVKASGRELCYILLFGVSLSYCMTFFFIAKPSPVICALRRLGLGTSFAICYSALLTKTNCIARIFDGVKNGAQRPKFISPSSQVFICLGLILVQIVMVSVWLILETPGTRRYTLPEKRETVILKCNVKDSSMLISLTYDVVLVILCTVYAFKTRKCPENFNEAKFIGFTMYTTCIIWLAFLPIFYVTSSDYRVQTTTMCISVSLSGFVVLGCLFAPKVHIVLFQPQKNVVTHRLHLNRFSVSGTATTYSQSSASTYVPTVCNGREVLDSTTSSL
In short: (§1)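 Neonatal hemisectioned spinal cord from Wistar rats (Alderley Park strain, 2-7 days old), anaesthetised with intraperitoneal urethane (25% w/v, […]) and then decapitated. Cord superfused with oxygenated medium at 1 mL/min. Agonist (SP, SP(6-11), glutamate or carbachol) applied as 2-mL doses in the superfusate. Antagonist superfused for at least 15 min before agonists were retested. Read-out: % change in ventral root–cord DC potential response amplitude.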

[2] = biological target: Substance-P receptor (Cavia porcellus) (UniProt P30547); experiment: Evaluated in vitro for percent agonist activity in guinea pig ileum (substance P receptor); assay type: functional, tissue-based
Chain of Substance-P receptor (Cavia porcellus) (P30547 whole entry): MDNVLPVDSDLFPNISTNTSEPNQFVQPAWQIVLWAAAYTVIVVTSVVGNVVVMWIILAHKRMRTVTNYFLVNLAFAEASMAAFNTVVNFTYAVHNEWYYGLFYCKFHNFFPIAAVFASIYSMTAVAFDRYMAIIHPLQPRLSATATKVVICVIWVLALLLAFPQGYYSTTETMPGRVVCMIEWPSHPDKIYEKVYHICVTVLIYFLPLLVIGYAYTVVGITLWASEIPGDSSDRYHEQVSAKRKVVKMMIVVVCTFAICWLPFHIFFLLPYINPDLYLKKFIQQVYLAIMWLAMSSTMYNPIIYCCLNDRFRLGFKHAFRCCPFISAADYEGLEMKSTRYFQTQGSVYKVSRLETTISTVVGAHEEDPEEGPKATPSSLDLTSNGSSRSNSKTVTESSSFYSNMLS

[3] = biological target: Substance-P receptor (Rattus norvegicus) (UniProt P14600); experiment: Antagonistic activity against Substance P receptor in rat spinal cord at concentration of 25 uM.
Chain of Substance-P receptor (Rattus norvegicus) (P14600 whole entry, looked up): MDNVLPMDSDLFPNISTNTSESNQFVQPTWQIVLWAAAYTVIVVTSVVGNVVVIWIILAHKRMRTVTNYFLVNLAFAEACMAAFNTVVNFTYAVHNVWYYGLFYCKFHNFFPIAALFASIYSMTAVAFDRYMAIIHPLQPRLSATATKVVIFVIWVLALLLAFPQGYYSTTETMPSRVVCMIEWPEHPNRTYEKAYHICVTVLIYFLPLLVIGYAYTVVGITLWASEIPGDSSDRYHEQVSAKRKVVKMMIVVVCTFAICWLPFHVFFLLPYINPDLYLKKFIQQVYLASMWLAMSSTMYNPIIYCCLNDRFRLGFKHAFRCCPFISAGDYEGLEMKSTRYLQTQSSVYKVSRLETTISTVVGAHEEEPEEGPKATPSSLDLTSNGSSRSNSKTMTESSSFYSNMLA

[4] = biological target: Substance-P receptor (Rattus norvegicus) (UniProt P14600); experiment: Antagonistic activity against Substance P(6-11) receptor in rat spinal cord at concentration of 25 uM.
[5] = biological target: Metabotropic glutamate receptor 3 (Rattus norvegicus) (UniProt P31422); experiment: Antagonistic activity against Glutamate receptor in rat spinal cord at concentration of 10 uM.; assay type: functional, tissue-based
In short: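 Cord superfused with oxygenated medium at 1 mL/min. Agonist (SP, SP(6-11), glutamate or carbachol) applied as 2-mL doses in the superfusate. Antagonist superfused for at least 15 min before agonists were retested. Read-out: % change in ventral root–cord DC potential response amplitude.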

[6] = biological target: Metabotropic glutamate receptor 3 (Rattus norvegicus) (UniProt P31422); experiment: Antagonistic activity against Glutamate receptor in rat spinal cord at concentration of 50 uM.; assay type: functional, tissue-based; in short: as §1
[7] = biological target: Substance-P receptor (Rattus norvegicus) (UniProt P14600); experiment: Antagonistic activity against Substance P receptor in rat spinal cord at concentration of 50 uM.
[8] = biological target: Substance-P receptor (Rattus norvegicus) (UniProt P14600); experiment: Antagonistic activity against Substance P(6-11) receptor in rat spinal cord at concentration of 10 uM.
[9] = biological target: Substance-P receptor (Rattus norvegicus) (UniProt P14600); experiment: Antagonistic activity against Substance P(6-11) receptor in rat spinal cord at concentration of 50 uM.
[10] = biological target: Substance-P receptor (Cavia porcellus) (UniProt P30547); experiment: Antagonistic activity against Substance P(6-11) receptor in guinea pig ileum at concentration of 5 uM.; assay type: functional, tissue-based
In short: (§2)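 Distal ileum from Dunkin-Hartley guinea pigs (300-350 g, both sexes) in a Krebs organ bath at 37 °C, gassed with 95% O2/5% CO2. Agonist (SP or SP(6-11)) dose-response curves run on a 3-min cycle with 1-min contact, with and without antagonist. Dose ratio = agonist EC50 with antagonist / EC50 alone. At least two preparations per compound; ratios below 2 taken as insignificant.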

[11] = biological target: Substance-P receptor (Cavia porcellus) (UniProt P30547); experiment: Antagonistic activity against Substance P receptor in guinea pig ileum at concentration of 5 uM.; assay type: functional, tissue-based; in short: as §2
[12] = biological target: Substance-P receptor (Rattus norvegicus) (UniProt P14600); experiment: Antagonistic activity against Substance P receptor in rat spinal cord at concentration of 5 uM.
[13] = biological target: Substance-P receptor (Rattus norvegicus) (UniProt P14600); experiment: Antagonistic activity against Substance P(6-11) receptor in rat spinal cord at concentration of 5 uM.
[14] = biological target: Substance-P receptor (Cavia porcellus) (UniProt P30547); experiment: Antagonistic activity against Substance P(6-11) receptor in guinea pig ileum at concentration of 50 uM.; assay type: functional, tissue-based; in short: as §2
[15] = biological target: Substance-P receptor (Cavia porcellus) (UniProt P30547); experiment: Antagonistic activity against Substance P receptor in guinea pig ileum at concentration of 50 uM.; assay type: functional, tissue-based; in short: as §2

With `CSCC[C@@H](NC(=O)[C@H](CC(C)C)NC(=O)[C@@H](Cc1c[nH]c2ccccc12)NC(=O)[C@H](Cc1c[nH]c2ccccc12)NC(=O)[C@@H](Cc1c[nH]c2ccccc12)NC(=O)[C@H](CCC(N)=O)NC(=O)[C@H](CCC(N)=O)NC(=O)[C@@H]1CCCN1C(=O)[C@H](CCCCNC(=O)OCc1ccccc1)NC(=O)[C@@H]1CCCN1C(=O)[C@H](CCCN=C(N)N)NC(=O)OCc1ccccc1)C(=O)O` the Change in amplitude response [1] was -40%, the SP [2] was less than 2% and the Change in amplitude response [3] was -12%. For the same compound, the Change in amplitude response [4] was -49%.

Compound `COC(=O)[C@@H](CCSC)NC(=O)[C@H](CC(C)C)NC(=O)CNC(=O)[C@H](Cc1ccccc1)NC(=O)[C@H](Cc1ccccc1)NC(=O)[C@@H](NC(=O)[C@H](NC(=O)[C@@H]1CCCN1C(=O)[C@H](CCCCNC(=O)OCc1ccccc1)NC(=O)[C@@H]1CCCN1C(=O)[C@H](CCCN=C(N)N)NC(=O)OCc1ccccc1)C(C)C)C(C)C` has a Change in amplitude response [5] of -5%, a Change in amplitude response [6] of -17% and an SP [2] of 0.001%. It also gave a Change in amplitude response [7] of -13%, a Change in amplitude response [8] of 31% and a Change in amplitude response [9] of -21%.

`COC(=O)[C@H](CCSC)NC(=O)[C@@H]1CCCN1C(=O)[C@H]1CCCN1C(=O)[C@H](Cc1ccccc1)NC(=O)[C@H](Cc1ccccc1)NC(=O)[C@H](CCC(N)=O)NC(=O)[C@H](CCC(N)=O)NC(=O)[C@@H]1CCCN1C(=O)[C@H](CCCCNC(=O)OCc1ccccc1)NC(=O)[C@@H]1CCCN1C(=O)[C@H](CCCN=C(N)N)NC(=O)OCc1ccccc1` gave a Change in amplitude response [6] of -37%, an SP [2] of 0% and an Activity [10] of less than 2 dose ratio. For the same compound, the Activity [11] was less than 2 dose ratio, the Change in amplitude response [12] was 12% and the Change in amplitude response [7] was -9%. It also gave a Change in amplitude response [13] of -46% and a Change in amplitude response [9] of -86%.

`COC(=O)[C@H](CCSC)NC(=O)[C@@H]1CCCN1C(=O)[C@H]1CCCN1C(=O)[C@H](Cc1ccccc1)NC(=O)[C@H](Cc1ccccc1)NC(=O)[C@H](CCC(N)=O)NC(=O)[C@H](CCC(N)=O)NC(=O)[C@@H]1CCCN1C(=O)[C@@H](CCCCNC(=O)OCc1ccccc1)NC(=O)[C@H]1CCCN1C(=O)[C@@H](CCCN=C(N)N)NC(=O)OCc1ccccc1` showed a Change in amplitude response [6] of 2%, an SP [2] of 0% and an Activity [14] of less than 2 dose ratio. The Activity [15] was 3 dose ratio, the Change in amplitude response [7] was 29% and 39% and the Change in amplitude response [13] was -67%. For the same compound, the Change in amplitude response [9] was -100%.

Work on `COC(=O)[C@@H](CCSC)NC(=O)[C@H](CC(C)C)NC(=O)[C@@H](Cc1c[nH]c2ccccc12)NC(=O)[C@H](Cc1c[nH]c2ccccc12)NC(=O)[C@@H](Cc1c[nH]c2ccccc12)NC(=O)[C@H](CCC(N)=O)NC(=O)[C@H](CCC(N)=O)NC(=O)[C@@H]1CCCN1C(=O)[C@H](CCCCNC(=O)OCc1ccccc1)NC(=O)[C@@H]1CCCN1C(=O)[C@@H](N)CCCN=C(N)N` yielded a Change in amplitude response [6] of -18%, an Activity [10] of less than 2 dose ratio and an Activity [11] of less than 2 dose ratio. For the same compound, the Change in amplitude response [12] was 11%, the Change in amplitude response [7] was -29% and the Change in amplitude response [13] was -13%. The Change in amplitude response [8] was -62%.

With `COC(=O)[C@H](CCSC)NC(=O)[C@@H](NC(=O)[C@H](NC(=O)[C@H](Cc1ccccc1)NC(=O)[C@H](Cc1ccccc1)NC(=O)[C@H](CCC(N)=O)NC(=O)[C@H](CCC(N)=O)NC(=O)[C@@H]1CCCN1C(=O)[C@H](CCCCNC(=O)OCc1ccccc1)NC(=O)[C@@H]1CCCN1C(=O)[C@H](CCCN=C(N)N)NC(=O)OCc1ccccc1)C(C)C)C(C)C` the Change in amplitude response [6] was -36%, the SP [2] was 0% and the Activity [14] was less than 2 dose ratio. It also gave an Activity [15] of less than 2 dose ratio, a Change in amplitude response [7] of -30% and a Change in amplitude response [9] of -22%.
